Here are results for six molecules from ChEMBL document CHEMBL1141844, “Geranins A and B, new antiprotozoal A-type proanthocyanidins from Geranium niveum” (J Nat Prod, 1999).

In general, IC50 refers to the concentration at which inhibition is half-maximal.

In one experiment the test system is MCF7. Briefly: Cytotoxicity against human MCF7 cells after 7 days by MTT method. It counts as functional, cell-based. An outline of the steps: (§1)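 Run at the Purdue Cell Culture Laboratory as a seven-day MTT assay on human solid tumour lines, with adriamycin as the positive control.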
Background: Formazan colour is commonly taken as a measure of viable cells.

The subject of the next experiment is HT-29. The experiment can be described thus: Cytotoxicity against human HT-29 cells after 7 days by MTT method. It counts as functional, cell-based. The essentials: as §1
The test system of the next experiment is A549. Briefly: Cytotoxicity against human A549 cells after 7 days by MTT method. It counts as functional, cell-based. An outline of the steps: as §1
Another experiment relates to Entamoeba histolytica. The experiment can be described thus: Antiprotozoal activity against axenically grown trophozoites of Entamoeba histolytica HM1-IMSS after 48 hrs by MTT method. It counts as functional, organism-based. The essentials:
(§2)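 Log-phase trophozoites from axenic culture: E. histolytica in TYI-S-33 with 10% bovine serum (inoculum 6 × 10³/mL), G. lamblia in modified TYI-S-33 with 10% calf serum (inoculum 5 × 10⁴/mL). Test material in DMSO/medium at 2.5–200 µg/mL, 48 h, 37 °C. Counted by haemocytometer, then MTT (0.075% final) plus PMS, 45 min, A570. Inhibition converted to probits and regressed on log concentration to give IC50. Duplicates, repeated at least three times.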

Another experiment concerns Giardia intestinalis. The experiment can be described thus: Antiprotozoal activity against axenically grown trophozoites of Giardia lamblia IMSS:0989:1 after 48 hrs by MTT method. It counts as functional, organism-based. Conditions: Giardia duodenalis. The essentials: as §2

Converted amounts (≈) assume the structure as drawn. The source made the active and inactive calls. The rule behind the calls is not given here.

With `CC1(C)CC[C@]2(C(=O)O)CC[C@]3(C)C(=CC[C@@H]4[C@@]5(C)CC[C@H](C(=O)/C=C/c6ccc(O)c(O)c6)C(C)(C)[C@@H]5CC[C@]43C)[C@@H]2C1`, the result in the experiment with MCF7, in the experiment on HT-29 and with A549 was inactive. Besides, the IC50 in the experiment on Entamoeba histolytica is 22.6 µg/mL (≈ 37.5 µM); in the experiment with Giardia intestinalis it was 31.2 µg/mL (≈ 51.8 µM).

As for `COC(=O)c1cc(O)c(O)c(O)c1` [GALLIC ACID METHYL ESTER], the outcome in the experiment with MCF7, in the experiment with HT-29 and in the experiment with A549 was inactive. Further, the IC50 is 144 µg/mL (≈ 780 µM) in the experiment on Entamoeba histolytica and 49.2 µg/mL (≈ 267 µM) in the experiment with Giardia intestinalis.

Take `Oc1ccc([C@H]2Oc3c(c(O)cc4c3[C@H]3c5c(O)cc(O)cc5O[C@@](c5ccc(O)cc5)(O4)[C@@H]3O)C[C@@H]2O)cc1` [GERANIN A]: the outcome in the experiment on MCF7, in the experiment on HT-29 and with A549 was inactive. Also, the concentration for half-maximal inhibition (IC50) was found to be 185 µg/mL (≈ 339 µM) in the experiment on Entamoeba histolytica and 2.4 µg/mL (≈ 4.41 µM) in the experiment with Giardia intestinalis.

`Oc1ccc([C@H]2Oc3c(c(O)cc4c3[C@H]3c5c(O)cc(O)cc5O[C@@](c5ccc(O)c(O)c5)(O4)[C@@H]3O)C[C@@H]2O)cc1` [GERANIN B]: the result in the experiment on MCF7, in the experiment with HT-29 and with A549 was inactive. The half-maximal inhibitory concentration (IC50) was 13.6 µg/mL (≈ 24.3 µM) in the experiment with Entamoeba histolytica and 6 µg/mL (≈ 10.7 µM) in the experiment with Giardia intestinalis.

As to `O=c1c(O[C@@H]2O[C@H](CO)[C@H](O)[C@H](O)[C@H]2O)c(-c2ccc(O)c(O)c2)oc2cc(O)cc(O)c12` [HYPEROSIDE], the result with MCF7, in the experiment with HT-29 and in the experiment with A549 was inactive. In addition, the IC50 in the experiment on Entamoeba histolytica turned out to be 109 µg/mL (≈ 235 µM); in the experiment with Giardia intestinalis it was 85.1 µg/mL (≈ 183 µM).

Turning to `Cc1ncc([N+](=O)[O-])n1CCO` [METRONIDAZOLE], the result in the experiment on MCF7, in the experiment on HT-29 and in the experiment on A549 was inactive. This molecule also registered a half-inhibitory concentration (IC50) with Entamoeba histolytica of 0.04 µg/mL (≈ 0.234 µM).
